From ChEMBL document CHEMBL1156875, “Anti-influenza drug discovery: structure-activity relationship and mechanistic insight into novel angelicin derivatives” (J Med Chem, 2010)

Key:
[1] = tested on: Influenza A virus; assay: Antiviral activity against human influenza A virus A/WSN/33 (H1N1) in MDCK cells assessed as reduction of virus-induced cytopathic effect; assay type: functional, organism-based; details: A/WSN/1933(H1N1)
Outline: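 MDCK cells (1.1 × 10^5 cells/mL in DMEM + 10% FBS) grown 24-30 h at 37 C to about 90% confluency. Virus (100 TCID50) premixed with serially diluted compound, adsorbed 1 h at 37 C. Overlay of serum-free DMEM with trypsin 2.5 μg/mL and 0.1% DMSO, then 72 h at 37 C. Formaldehyde fixation, crystal violet stain, A570. IC50 = 50% CPE reduction versus virus control. Triplicate, at least two runs.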

[2] = Cytotoxicity against MDCK cells after 72 hrs; assay type: cell-based, Canis lupus familiaris; details: dog
Outline: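 Uninfected MDCK monolayers (seeded at 1.1 × 10^5 cells/mL, grown 24-30 h to about 90% confluency) exposed to graded compound concentrations for 72 h at 37 C. Read by formaldehyde fixation, 0.1% crystal violet staining and absorbance at 570 nm. CC50 = concentration reducing viability to 50% of control. Triplicate, repeated at least twice.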

| SMILES | IC50 [1] | CC50 at 72 h [2] |
| --- | --- | --- |
| CCCCCCCCCCc1c(C(=O)c2ccccc2)oc2ccc3c(C)cc(=O)oc3c12 | > 25 µM | > 25 µM |
| Cc1cc(=O)oc2c1ccc1oc(C(=O)c3cccc(OCCO)c3)c(-c3ccccc3)c12 | 6.09 µM | > 25 µM |
| O=C(c1ccccc1)c1oc2ccc3ccc(=O)oc3c2c1-c1ccccc1 | 17.6 µM | > 25 µM |
| Cc1cc(=O)oc2c1ccc1oc(C(=O)c3cccc(OCCN(C)C)c3)c(-c3ccccc3)c12 | 5.28 µM | 17.7 µM |
| CCCCCCc1c(C(=O)c2ccccc2)oc2ccc3c(C)cc(=O)oc3c12 | 0.65 µM | > 25 µM |
| CCCc1cc(=O)oc2c1ccc1oc(C(=O)c3ccccc3)c(-c3ccccc3)c12 | 0.47 µM | > 25 µM |
| Cc1cc2oc(C(=O)c3ccccc3)c(-c3ccccc3)c2c2oc(=O)ccc12 | 7.76 µM | > 25 µM |
| Cc1cc(=O)oc2c1ccc1oc(C(=O)c3ccccc3)c(-c3cccc(C#N)c3)c12 | 0.53 µM | > 25 µM |
| Cc1c(C)c2ccc3oc(C(=O)c4ccccc4)c(-c4ccccc4)c3c2oc1=O | 0.29 µM | > 25 µM |
| Cc1cc(=O)oc2c1ccc1oc(C(=O)c3cccc(Cl)c3)c(-c3ccccc3)c12 | 0.26 µM | > 25 µM |
| Cc1cc(=O)oc2c1ccc1oc(C(=O)c3ccsc3)c(-c3ccccc3)c12 | 0.15 µM | > 25 µM |
| Cc1cccc(C(=O)c2oc3ccc4c(C)cc(=O)oc4c3c2-c2ccccc2)c1 | 0.26 µM | > 25 µM |
| Cc1cc(=O)oc2c1ccc1oc(C(=O)c3ccccc3)c(-c3cc(Br)cc(Br)c3)c12 | 0.1 µM | > 25 µM |
| Cc1ccc(C(=O)c2oc3ccc4c(C)cc(=O)oc4c3c2-c2ccccc2)cc1 | 0.87 µM | > 25 µM |
| COc1ccccc1C(=O)c1oc2ccc3c(C)cc(=O)oc3c2c1-c1ccccc1 | 0.64 µM | > 25 µM |
| O=C(c1ccccc1)c1oc2ccc3c4c(c(=O)oc3c2c1-c1ccccc1)CCCC4 | > 25 µM | > 25 µM |

| SMILES | IC50 [1] | CC50 at 72 h [2] |
| --- | --- | --- |
| Cc1cc(=O)oc2c1ccc1oc(C(=O)c3ccccc3)c(-c3cccs3)c12 | 0.15 µM | > 25 µM |
| CCCCOc1cccc(C(=O)c2oc3ccc4c(C)cc(=O)oc4c3c2-c2ccccc2)c1 | 0.08 µM | > 25 µM |
| Cc1cc(=O)oc2c1ccc1oc(C(=O)c3ccccc3)c(-c3cccc(Cl)c3)c12 | 1.41 µM | > 25 µM |
| Cc1cc(=O)oc2c1ccc1oc(C(=O)c3ccccc3)c(-c3ccccc3)c12 | 0.14 µM | > 25 µM |
| Cc1cc(=O)oc2c1ccc1occ(-c3ccccc3)c12 | > 25 µM | > 25 µM |
| Cc1cc(=O)oc2c1ccc1oc(C(=O)c3ccccc3)c(-c3ccccc3Br)c12 | 0.73 µM | > 25 µM |
| Cc1ccc(-c2c(C(=O)c3ccccc3)oc3ccc4c(C)cc(=O)oc4c23)cc1 | 0.82 µM | > 25 µM |
| CCOc1cccc(C(=O)c2oc3ccc4c(C)cc(=O)oc4c3c2-c2ccccc2)c1 | 0.12 µM | > 25 µM |
| Cc1cc(=O)oc2c1ccc1oc(C(=O)c3ccccn3)c(-c3ccccc3)c12 | 0.61 µM |  |
| Cc1cc(=O)oc2c1ccc1oc(C(O)c3ccccc3)c(-c3ccccc3)c12 (configuration not stated) | 0.32 µM | > 25 µM |
| Cc1cc(=O)oc2c1ccc1oc(C(=O)c3ccccc3)c(C)c12 | 4.51 µM | > 25 µM |
| COc1ccc(-c2c(C(=O)c3ccccc3)oc3ccc4c(C)cc(=O)oc4c23)cc1 | 10.1 µM | > 25 µM |
| Cc1cccc(-c2c(C(=O)c3ccccc3)oc3ccc4c(C)cc(=O)oc4c23)c1 | 0.1 µM | > 25 µM |
| CCCCCCCCOc1cccc(C(=O)c2oc3ccc4c(C)cc(=O)oc4c3c2-c2ccccc2)c1 | 7.97 µM | > 25 µM |
| Cc1cc(=O)oc2c1ccc1oc(C(=O)c3ccccc3)c(-c3ccc(Cl)cc3)c12 | 3.92 µM | > 25 µM |
| Cc1cc(=O)oc2c1ccc1oc(C(=O)c3ccc([N+](=O)[O-])cc3)c(-c3ccccc3)c12 | > 6.25 µM |  |
